ATG4B inh = inhibitors of human ATG4B cysteine protease | 340,000 tested, 0.51% active | Q9Y4P1 | ATG4B cleavage of LC3-PLA2, NBD-HPC fluorescence, 1 h | AID 504462 | inhibition, % at 8.33 µM; in the data active = inhibition above about 40%
MPTP block = permeability transition pore inhibition; isolated mouse mitochondria, Ca2+ swelling absorbance, 30 min; inhibition, % at 10 µM; 360,000 tested, 1.4% active; AID 602449;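 active = inhibition of 50% or more, scaled per plate between neutral and stimulator controls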;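 note: 0% = DMSO wells given calcium and 100% = 1 mM EGTA wells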
MT1-MMP act inh = inhibitors of human MT1-MMP activation; P50281; HT1080 RFP-PRO-GFP cells, GFP/RFP ratio fluorescence, overnight; percent of plate control window, DMSO zero; GFP/RFP ratio change, % at 20 µM; 360,000 tested, 0.061% active; AID 651647;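 active = GFP/RFP ratio change of at least 30% with cell ATP level not reduced by more than half and red fluorescence within 50% of control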
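Test system: HT1080 cells expressing an RFP-PRO-GFP fluorescent reporter construct / Compound dosing: single-point 20 µM compound, 1% DMSO / Schedule: cells overnight before dosing, compound overnight, 37 °C, 5% CO2 / Evaluation: GFP/RFP fluorescence ratio / Control set: DMSO and RFP-L50D-GFP cell wells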
SKN-1 block = blocks SKN-1 activity in C. elegans | 360,000 tested, 0.49% active | C. elegans VP596 Pgst-4::GFP/RFP ratio, acrylamide-induced, 24 h | inhibition, % at 21.8 µM;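 active = interference check ratio from 0.5 to 1.5 plus GFP to RFP signal ratio inhibition reaching or exceeding a fixed threshold, cut at about 30% in these data, passing the limit was not always enough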
ATG4B confirm = ATG4B (human) inhibition, single-dose confirmed; shares compounds with ATG4B inh; ATG4B protease fluorescent substrate cleavage assay; inhibition, % at 8.33 µM; 320 tested, 92% active; AID 504757; in the data active = inhibition above about 39%
PLA2 counter = PLA2 (human) inhibition in ATG4B counter-screen | shares compounds with ATG4B inh | purified PLA2, NBD-C6-HPC fluorescence, 45 min | inhibition, % at 8.33 µM | 1,600 tested, 66% active; in the data active = inhibition above about 50%
Target sequence (P04054 whole entry, looked up): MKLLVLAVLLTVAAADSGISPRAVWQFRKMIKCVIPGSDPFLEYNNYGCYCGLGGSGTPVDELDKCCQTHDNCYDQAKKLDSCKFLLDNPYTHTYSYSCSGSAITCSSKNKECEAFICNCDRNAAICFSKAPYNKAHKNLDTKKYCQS
* marks the source's active call; other numbers are inactive results; . = no result given. The list is not random: actives were taken first. Their share in the collection is about 2.3%.

SMILES	ATG4B inh	MPTP block	MT1-MMP act inh	SKN-1 block	PLA2 counter	others
COc1c(Cl)cc(Cl)cc1CNc1ccc(S(N)(=O)=O)cc1	82*	1	0	2	85*
Cc1ccc(NC(=S)NNC(=O)CSc2nc3ccccc3c(=O)n2-c2ccc(C)cc2)cc1	88*	3	-1	3	93*
CCc1c(C)sc2nc(C(C)C)nc(SCC(=O)N3CCc4ccccc4C3)c12	46*	.	.	.	50*
CCOc1ccc(OCC)c(NC(=O)CN2CCC(NC(=O)c3cccc(F)c3)CC2)c1	79*	8	10	3	76*
CN(Cc1ccccc1)C(=S)NC(=O)c1cccs1	-6	0	3	-3	.
Nc1ccc(C=Cc2ccc(N)cc2)cc1	.	0	3	8	.
COc1ccc(C(=O)/C=C/c2ccc(OCc3ccccc3)cc2)cc1CSCC(=O)O	49*	3	0	7	69*
CC1(C)CC(=O)C2=C(C1)NC1=C(C(=O)c3ccccc31)C2c1ccc(O)cc1 (stereo not drawn)	-1	6	10	2	.
Cc1ccc(NC2CCCN(C(=O)CCN3CCOCC3)C2)cc1C (stereo not drawn)	16	0	-4	-9	.
Cc1c(C)c(C)c(CO/N=C/c2cccs2)c(C)c1C	60*	2	-3	5	42	ATG4B confirm=66*
Cc1c(C(=O)N2CCc3ccccc3C2)sc2nc(-c3ccccc3)cn12	45*	0	3	26	53*
NC(=O)c1ccc(Oc2ccc(Cl)cc2)c([N+](=O)[O-])c1	59*	1	0	-3	58*
CCC(=O)N1CCN(c2nc(CC)nc3sc4c(c23)CCCC4)CC1	54*	1	-3	14	64*
Cc1ccc(-n2[nH]c(C)c(/C=N/NC(=O)c3ccc([N+](=O)[O-])cc3)c2=O)c(C)c1	.	0	9	6	.
N#CCC(=O)Nc1ccc(C(=O)OCC(=O)N=c2sccn2Cc2ccccc2Cl)cc1	41*	0	-5	-8	57*
Cn1c(SCC(=O)NCCNC(=O)CSc2nnc(C(F)(F)F)n2C)nnc1C(F)(F)F	-4	4	2	-6	.
O=C(Cc1csc(NC(=O)Nc2cccc(Cl)c2)n1)NCc1ccccn1	18	14	6	23	.
O=C(O)COc1ccc(/C=N/n2c(COc3ccccc3)nc3ccccc3c2=O)cc1	-4	-6	11	9	.
CCCCOc1ccc(C(=O)C(CN2CCOCC2)c2ccccc2)cc1 (stereo not drawn)	-12	-4	-34	-9	.
O=C1C=C(N2CCOCC2)c2ccccc2C1=O	64*	4	-12	0	-19	ATG4B confirm=53*
CCN(CC)C(=O)Nc1cnc2ccccc2c1	-5	0	-2	3	.
O=C(Nc1ccc2nc(-c3cccs3)c(-c3cccs3)nc2c1)NC1CC1	72*	22	-25	19	81*
COc1ccc(CCN2C(=S)N(C)C(=O)C2CC(=O)Nc2ccc(F)cc2)cc1 (stereo not drawn)	43*	10	5	-1	56*
Cc1ccc(NC(=O)[C@@H]2CCCN2S(=O)(=O)c2ccc(Cl)cc2)cc1	-18	0	5	18	.
Cc1cccc(C)c1OCc1nc2ccccc2c(=O)n1/N=C/c1ccc(OCC(=O)O)cc1	53*	-3	11	7	37	ATG4B confirm=62*
Cc1ccc(-n2c(C)cc(C(=O)COC(=O)c3ccc[nH]c3=O)c2C)cc1C	45*	2	3	6	6
O=C(NCCc1ccc(Cl)cc1)c1ccc2nc[nH]c2c1	-4	2	2	8	.

Compound activity (PubChem)
